Experimental data reported in ChEMBL document CHEMBL3286180, “Efficacious inhaled PDE4 inhibitors with low emetic potential and long duration of action for the treatment of COPD” (J Med Chem, 2014).
pIC50: −log10 of the molar value. Values after ≈ are worked out from the molar mass of the structure shown. Values belong to the compound of their own block, whether it stands above or below them. Active and inactive are the calls of the source. The rule behind the calls is not given here.

Experiments:
[1] = Half life in rat at 1 mg/kg, iv; assay type: ADME, organism-based; design: dose 1 mg/kg, route intravenous; settings: in vivo
Method in brief: (§1)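 Rat pharmacokinetics were run at 1 mg/kg, given iv or by intratracheal instillation, with 2−3 animals per study.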

Rattus norvegicus [2] = assay: Antiinflammatory activity in Sprague-Dawley rat assessed as inhibition of LPS-induced bronchoalveolar lavage neutrophils measured as LPS duration at 0.01 mg/ml, inhalation administered as nebulized suspension; assay type: functional, organism-based; settings: 0.1 mg/ml, in the assay text read “0.1 mg/ml” for “0.01 mg/ml”
Method in brief: (§2)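 Duration protocol: rats received a nose-only inhalation of nebulized aqueous compound solution 12 h before LPS challenge. Dose is expressed as mg/mL nebulizer concentration. Readout was LPS-induced pulmonary neutrophilia, with terminal lung concentration (nM) measured. Groups held 8−10 animals per treatment.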

[3] = Fraction unbound in human plasma; assay type: ADME, cell-free
Cytochrome P450 2D6 = Cytochrome P450 2D6 (Homo sapiens, UniProt P10635); assay: Inhibition of CYP2D6 (unknown origin); assay type: ADME
Sequence of Cytochrome P450 2D6 (P10635 whole entry): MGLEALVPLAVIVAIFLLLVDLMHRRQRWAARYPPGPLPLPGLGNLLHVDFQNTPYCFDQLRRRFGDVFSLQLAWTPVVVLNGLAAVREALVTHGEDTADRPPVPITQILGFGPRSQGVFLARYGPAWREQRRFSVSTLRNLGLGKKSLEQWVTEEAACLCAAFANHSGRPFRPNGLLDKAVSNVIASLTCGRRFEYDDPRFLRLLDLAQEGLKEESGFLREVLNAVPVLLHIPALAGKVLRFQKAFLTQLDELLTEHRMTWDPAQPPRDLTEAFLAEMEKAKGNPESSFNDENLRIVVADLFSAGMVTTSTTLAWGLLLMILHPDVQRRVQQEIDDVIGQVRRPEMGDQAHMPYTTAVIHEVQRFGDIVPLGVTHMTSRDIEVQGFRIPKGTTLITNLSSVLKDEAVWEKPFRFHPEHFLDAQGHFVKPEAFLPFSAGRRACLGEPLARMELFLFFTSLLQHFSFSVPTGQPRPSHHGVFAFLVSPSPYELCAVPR

[4] = biological target: Voltage-gated inwardly rectifying potassium channel KCNH2 (Homo sapiens, UniProt Q12809); assay: Inhibition of human ERG
Sequence of Voltage-gated inwardly rectifying potassium channel KCNH2 (Q12809 whole entry): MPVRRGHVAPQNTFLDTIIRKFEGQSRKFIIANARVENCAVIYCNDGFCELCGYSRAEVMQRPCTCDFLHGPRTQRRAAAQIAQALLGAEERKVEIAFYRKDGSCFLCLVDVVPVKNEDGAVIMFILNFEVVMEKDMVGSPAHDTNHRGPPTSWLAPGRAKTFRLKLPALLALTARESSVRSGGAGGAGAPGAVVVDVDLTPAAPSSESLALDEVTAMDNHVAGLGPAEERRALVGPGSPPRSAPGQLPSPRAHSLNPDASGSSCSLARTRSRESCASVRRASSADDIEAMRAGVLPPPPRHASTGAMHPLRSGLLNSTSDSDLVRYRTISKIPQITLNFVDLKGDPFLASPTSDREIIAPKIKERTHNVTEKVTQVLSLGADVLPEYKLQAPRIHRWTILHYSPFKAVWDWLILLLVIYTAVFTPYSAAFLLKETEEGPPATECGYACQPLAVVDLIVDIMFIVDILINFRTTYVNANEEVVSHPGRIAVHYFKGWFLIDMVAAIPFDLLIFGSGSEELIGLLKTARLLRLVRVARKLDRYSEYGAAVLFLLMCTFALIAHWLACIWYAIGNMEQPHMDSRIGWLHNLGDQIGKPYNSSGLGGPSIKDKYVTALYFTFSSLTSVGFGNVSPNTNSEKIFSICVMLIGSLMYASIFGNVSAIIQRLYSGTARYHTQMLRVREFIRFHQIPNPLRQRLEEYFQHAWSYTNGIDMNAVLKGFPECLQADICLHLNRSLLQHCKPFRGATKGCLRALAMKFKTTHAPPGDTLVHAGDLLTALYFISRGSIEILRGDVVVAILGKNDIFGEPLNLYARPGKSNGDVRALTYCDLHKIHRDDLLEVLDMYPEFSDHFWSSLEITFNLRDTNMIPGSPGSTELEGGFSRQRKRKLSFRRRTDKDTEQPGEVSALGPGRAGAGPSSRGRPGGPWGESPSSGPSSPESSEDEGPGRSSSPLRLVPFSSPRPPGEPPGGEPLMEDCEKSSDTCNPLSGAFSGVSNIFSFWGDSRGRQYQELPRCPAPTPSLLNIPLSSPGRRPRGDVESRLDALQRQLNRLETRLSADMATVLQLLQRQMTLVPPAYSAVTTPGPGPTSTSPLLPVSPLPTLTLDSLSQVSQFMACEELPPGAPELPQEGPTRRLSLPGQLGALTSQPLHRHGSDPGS

[5] = Aqueous solubility of the compound at pH 7.4; assay type: physicochemical; settings: aqueous medium
Rattus norvegicus [6] = assay: Antiinflammatory activity in Sprague-Dawley rat assessed as inhibition of LPS-induced bronchoalveolar lavage neutrophils at 0.1 mg/ml, inhalation administered as nebulized suspension; assay type: functional, organism-based
Method in brief: (§3)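 Rats were given the compound as an aqueous nebulized aerosol by nose-only inhalation 30 min before LPS challenge. Dose is expressed as mg/mL nebulizer concentration. Lung neutrophilia was the readout, and terminal lung concentration (nM) was measured. Groups held 8−10 animals per treatment.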

[7] = Volume of distribution at steady state in rat at 1 mg/kg, iv; assay type: ADME, organism-based; design: dose 1 mg/kg, route intravenous; settings: in vivo, read-out: Vdss
Rattus norvegicus [8] = assay: Apparent volume of distribution in rat at 1 mg/kg, iv; assay type: ADME, organism-based; design: dose 1 mg/kg, route intravenous; settings: in vivo; method in brief: as §1
CYP (isoform not stated) = assay: Time dependent inhibition of CYP (unknown origin) at 50 uM; assay type: ADME; settings: human; read-out: TDI
[9] = Clearance in rat at 1 mg/kg, iv; assay type: ADME, organism-based; design: dose 1 mg/kg, route intravenous; settings: in vivo; method in brief: as §1
Rattus norvegicus [10] = assay: Antiinflammatory activity in Sprague-Dawley rat assessed as inhibition of LPS-induced bronchoalveolar lavage neutrophils measured as LPS duration at 0.1 mg/ml, inhalation administered as nebulized suspension; assay type: functional, organism-based; method in brief: as §2
Cytochrome P450 3A4 = Cytochrome P450 3A4 (Homo sapiens, UniProt P08684); assay: Inhibition of CYP3A4 (unknown origin); assay type: ADME
Sequence of Cytochrome P450 3A4 (P08684 whole entry): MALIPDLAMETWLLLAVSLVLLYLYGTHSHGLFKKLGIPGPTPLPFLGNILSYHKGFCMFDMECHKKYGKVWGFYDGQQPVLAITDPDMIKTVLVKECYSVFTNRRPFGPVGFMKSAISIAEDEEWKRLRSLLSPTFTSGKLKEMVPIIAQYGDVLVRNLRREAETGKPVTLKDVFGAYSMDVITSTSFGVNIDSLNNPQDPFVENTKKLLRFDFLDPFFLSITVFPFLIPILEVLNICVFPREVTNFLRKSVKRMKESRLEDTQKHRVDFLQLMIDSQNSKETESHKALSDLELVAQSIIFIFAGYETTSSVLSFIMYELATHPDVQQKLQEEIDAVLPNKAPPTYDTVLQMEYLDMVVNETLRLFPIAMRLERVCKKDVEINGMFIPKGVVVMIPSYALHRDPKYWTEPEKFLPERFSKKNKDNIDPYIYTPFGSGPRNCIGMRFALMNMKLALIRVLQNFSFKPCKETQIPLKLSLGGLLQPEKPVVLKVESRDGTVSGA

[11] = Lipophilicity, log D of the compound; assay type: physicochemical; settings: octanol/water
[12] = Fraction unbound in rat plasma; assay type: ADME, cell-free
[13] = Intrinsic clearance in rat hepatocytes measured per 10^6 cells; assay type: ADME, cell-based, Hepatocyte; settings: read-out: CLH
Cytochrome P450 2C9 = Cytochrome P450 2C9 (Homo sapiens, UniProt P11712); assay: Inhibition of CYP2C9 (unknown origin); assay type: ADME
Sequence of Cytochrome P450 2C9 (P11712 whole entry): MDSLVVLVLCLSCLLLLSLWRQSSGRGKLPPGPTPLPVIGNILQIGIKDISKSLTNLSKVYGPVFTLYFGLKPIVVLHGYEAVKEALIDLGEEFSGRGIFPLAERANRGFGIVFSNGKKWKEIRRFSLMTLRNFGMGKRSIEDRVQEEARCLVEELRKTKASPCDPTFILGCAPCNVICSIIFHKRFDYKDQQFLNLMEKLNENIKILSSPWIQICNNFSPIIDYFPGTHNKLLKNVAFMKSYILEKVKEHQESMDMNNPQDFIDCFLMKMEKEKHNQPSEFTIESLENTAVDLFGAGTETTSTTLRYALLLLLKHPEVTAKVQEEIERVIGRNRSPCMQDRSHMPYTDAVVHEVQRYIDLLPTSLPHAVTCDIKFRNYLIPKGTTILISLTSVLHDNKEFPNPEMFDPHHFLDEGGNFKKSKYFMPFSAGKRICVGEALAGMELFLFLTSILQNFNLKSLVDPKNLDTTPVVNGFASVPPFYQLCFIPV

PBMC = assay: Antiinflammatory activity in human PBMC assessed as inhibition of LPS-induced TNFalpha production after 20 hrs by fluorescence linked immunosorbant assay; assay type: functional, cell-based
Cytochrome P450 2C19 = Cytochrome P450 2C19 (Homo sapiens, UniProt P33261); assay: Inhibition of CYP2C19 (unknown origin); assay type: ADME
Sequence of Cytochrome P450 2C19 (P33261 whole entry): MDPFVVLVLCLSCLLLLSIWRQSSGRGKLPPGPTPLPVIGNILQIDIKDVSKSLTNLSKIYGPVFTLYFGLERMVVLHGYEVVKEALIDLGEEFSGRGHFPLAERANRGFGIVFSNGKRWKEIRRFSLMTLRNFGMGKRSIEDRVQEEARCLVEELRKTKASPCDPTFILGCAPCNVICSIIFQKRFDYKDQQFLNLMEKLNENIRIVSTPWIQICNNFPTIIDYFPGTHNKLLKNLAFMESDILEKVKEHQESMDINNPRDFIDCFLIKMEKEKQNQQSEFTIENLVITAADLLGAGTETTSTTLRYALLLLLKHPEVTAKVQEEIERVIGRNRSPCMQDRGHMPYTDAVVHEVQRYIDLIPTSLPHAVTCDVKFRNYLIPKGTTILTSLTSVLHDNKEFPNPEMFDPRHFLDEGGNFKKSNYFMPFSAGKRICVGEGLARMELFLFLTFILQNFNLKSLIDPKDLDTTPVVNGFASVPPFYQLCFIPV

Rattus norvegicus [14] = assay: Antiinflammatory activity in Sprague-Dawley rat assessed as inhibition of LPS-induced bronchoalveolar lavage neutrophils at 0.01 mg/ml, inhalation administered as nebulized suspension; assay type: functional; method in brief: as §3
[15] = Intrinsic clearance in human liver microsomes; assay type: ADME; settings: read-out: CLH
[16] = biological target: 3',5'-cyclic-AMP phosphodiesterase 4D (Homo sapiens, UniProt Q08499); assay: Inhibition of human PDE4D using [3H]cAMP by packard topcount scintillation counting analysis
[17] = Clearance in dog; assay type: ADME, organism-based, Canis lupus familiaris; settings: in vivo
Rattus norvegicus [18] = assay: Antiinflammatory activity in Sprague-Dawley rat assessed as inhibition of LPS-induced bronchoalveolar lavage neutrophils measured as terminal lung concentration at 0.1 mg/ml, inhalation administered as […] treated 12 hrs before LPS; assay type: functional; method in brief: as §2
Rattus norvegicus [19] = assay: Antiinflammatory activity in nasally dosed Sprague-Dawley rat assessed as inhibition of LPS-induced bronchoalveolar lavage neutrophils measured as lung deposited dose administered as […]; assay type: functional
Method in brief: (§4)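 ED80 was derived from the nose-only nebulized-solution dose response in rats dosed 30 min before LPS challenge, with neutrophilia as the readout. ED80 is given as nebulizer concentration, as the matching terminal total lung concentration, and as lung deposited dose estimated from measured filter sample and terminal lung levels.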

Rattus norvegicus [20] = assay: Antiinflammatory activity in Sprague-Dawley rat assessed as inhibition of LPS-induced bronchoalveolar lavage neutrophils measured as terminal lung concentration at 0.03 mg/ml, inhalation administered as […] treated 12 hrs before LPS; assay type: functional; method in brief: as §2
Rattus norvegicus [21] = assay: Antiinflammatory activity in Sprague-Dawley rat assessed as inhibition of LPS-induced bronchoalveolar lavage neutrophils measured as terminal lung concentration at 0.03 mg/ml, inhalation administered as nebulized suspension; assay type: functional; method in brief: as §3
Rattus norvegicus [22] = assay: Antiinflammatory activity in Sprague-Dawley rat assessed as inhibition of LPS-induced bronchoalveolar lavage neutrophils measured as terminal lung concentration at 0.3 mg/ml, inhalation administered as nebulized suspension treated 12 hrs before LPS; assay type: functional; settings: in the assay text read “nebulized solution” for “nebulized suspension”; method in brief: as §2
Rattus norvegicus [23] = assay: Antiinflammatory activity in nasally dosed Sprague-Dawley rat assessed as inhibition of LPS-induced bronchoalveolar lavage neutrophils measured as nebulizer concentration administered as […]; assay type: functional; method in brief: as §4
Blood = assay: Antiinflammatory activity in human whole blood assessed as inhibition of LPS-induced TNFalpha production after 20 hrs by ELISA; assay type: functional, tissue-based
Rattus norvegicus [24] = assay: Antiinflammatory activity in Sprague-Dawley rat assessed as inhibition of LPS-induced bronchoalveolar lavage neutrophils measured as terminal lung concentration at 0.1 mg/ml, inhalation administered as nebulized suspension; assay type: functional; method in brief: as §3
[25] = Half life in rat at 1 mg/kg, it; assay type: ADME, organism-based; design: dose 1 mg/kg, route endotracheal; settings: in vivo, inhaled or intranasal; method in brief: as §1
[26] = biological target: T1, 3',5'-cyclic-AMP phosphodiesterase 4B (Homo sapiens, UniProt Q07343); assay: Inhibition of human recombinant PDE4B at high-affinity rolipram binding site
T1 sequence (Q07343 whole entry): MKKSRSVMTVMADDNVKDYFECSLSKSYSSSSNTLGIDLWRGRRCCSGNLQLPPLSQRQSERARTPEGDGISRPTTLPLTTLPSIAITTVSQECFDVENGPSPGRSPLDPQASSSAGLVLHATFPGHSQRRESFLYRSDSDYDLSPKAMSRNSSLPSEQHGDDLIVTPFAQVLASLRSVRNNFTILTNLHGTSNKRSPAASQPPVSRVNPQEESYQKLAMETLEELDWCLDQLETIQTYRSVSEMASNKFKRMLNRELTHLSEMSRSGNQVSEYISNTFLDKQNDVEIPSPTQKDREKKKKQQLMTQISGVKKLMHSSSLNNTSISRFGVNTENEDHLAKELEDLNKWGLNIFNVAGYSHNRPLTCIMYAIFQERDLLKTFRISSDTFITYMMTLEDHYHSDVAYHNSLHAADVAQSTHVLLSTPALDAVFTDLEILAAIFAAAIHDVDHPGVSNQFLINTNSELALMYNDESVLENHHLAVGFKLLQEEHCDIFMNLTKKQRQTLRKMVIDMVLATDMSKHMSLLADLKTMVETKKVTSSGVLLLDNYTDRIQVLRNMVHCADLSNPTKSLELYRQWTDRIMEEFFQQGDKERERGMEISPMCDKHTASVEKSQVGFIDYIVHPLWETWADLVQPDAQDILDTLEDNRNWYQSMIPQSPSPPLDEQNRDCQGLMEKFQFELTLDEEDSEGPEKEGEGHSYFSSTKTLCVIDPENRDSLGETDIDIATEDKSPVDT

[27] = Volume of distribution at steady state in dog; assay type: ADME, organism-based, Canis lupus familiaris; settings: in vivo, read-out: Vdss
[28] = Lipophilicity, log K of the compound; assay type: physicochemical; settings: octanol/water
[29] = Apparent volume of distribution in dog; assay type: ADME, organism-based, Canis lupus familiaris; settings: in vivo, read-out: Vz/F
Rattus norvegicus [30] = assay: Antiinflammatory activity in Sprague-Dawley rat assessed as inhibition of LPS-induced bronchoalveolar lavage neutrophils measured as terminal lung concentration at 0.003 mg/ml, inhalation administered as nebulized suspension; assay type: functional; method in brief: as §3
[31] = Half life in dog; assay type: ADME, organism-based, Canis lupus familiaris; settings: in vivo
[32] = biological target: T2, 3',5'-cyclic-AMP phosphodiesterase 4B (Rattus norvegicus, UniProt P14646)
T2 sequence (P14646 whole entry): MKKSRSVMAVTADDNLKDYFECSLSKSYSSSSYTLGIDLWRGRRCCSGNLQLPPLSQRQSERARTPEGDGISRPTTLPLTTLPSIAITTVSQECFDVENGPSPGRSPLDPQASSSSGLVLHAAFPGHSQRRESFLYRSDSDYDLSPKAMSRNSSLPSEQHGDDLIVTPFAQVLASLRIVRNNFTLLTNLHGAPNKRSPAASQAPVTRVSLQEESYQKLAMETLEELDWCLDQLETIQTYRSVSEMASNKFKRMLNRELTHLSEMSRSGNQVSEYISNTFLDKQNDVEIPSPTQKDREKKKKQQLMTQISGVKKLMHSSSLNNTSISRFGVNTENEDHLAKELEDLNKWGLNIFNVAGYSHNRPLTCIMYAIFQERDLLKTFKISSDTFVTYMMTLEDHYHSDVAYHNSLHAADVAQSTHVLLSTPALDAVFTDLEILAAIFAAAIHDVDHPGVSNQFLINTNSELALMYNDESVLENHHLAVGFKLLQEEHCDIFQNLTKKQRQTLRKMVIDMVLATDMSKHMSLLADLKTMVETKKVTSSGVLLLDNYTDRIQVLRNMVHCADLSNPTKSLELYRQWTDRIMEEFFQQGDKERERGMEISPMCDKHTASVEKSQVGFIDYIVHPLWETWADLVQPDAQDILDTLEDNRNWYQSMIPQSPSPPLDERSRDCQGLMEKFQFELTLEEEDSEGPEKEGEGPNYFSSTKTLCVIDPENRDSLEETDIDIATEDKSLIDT

Rattus norvegicus [33] = assay: Antiinflammatory activity in Sprague-Dawley rat assessed as inhibition of LPS-induced bronchoalveolar lavage neutrophils measured as terminal lung concentration at 0.01 mg/ml, inhalation administered as nebulized suspension; assay type: functional; method in brief: as §3
[34] = biological target: T1, 3',5'-cyclic-AMP phosphodiesterase 4B; assay: Inhibition of human recombinant PDE4B using [3H]cAMP by packard topcount scintillation counting analysis
[35] = Oral bioavailability in dog; assay type: ADME, organism-based, Canis lupus familiaris; settings: in vivo
Rattus norvegicus [36] = assay: Antiinflammatory activity in nasally dosed Sprague-Dawley rat assessed as inhibition of LPS-induced bronchoalveolar lavage neutrophils measured as lung concentration administered as […]; assay type: functional; method in brief: as §4
[37] = biological target: 3',5'-cyclic-AMP phosphodiesterase 4A (Homo sapiens, UniProt P27815); assay: Inhibition of human PDE4A1A using [3H]cAMP by packard topcount scintillation counting analysis
Sequence of 3',5'-cyclic-AMP phosphodiesterase 4A (P27815 whole entry): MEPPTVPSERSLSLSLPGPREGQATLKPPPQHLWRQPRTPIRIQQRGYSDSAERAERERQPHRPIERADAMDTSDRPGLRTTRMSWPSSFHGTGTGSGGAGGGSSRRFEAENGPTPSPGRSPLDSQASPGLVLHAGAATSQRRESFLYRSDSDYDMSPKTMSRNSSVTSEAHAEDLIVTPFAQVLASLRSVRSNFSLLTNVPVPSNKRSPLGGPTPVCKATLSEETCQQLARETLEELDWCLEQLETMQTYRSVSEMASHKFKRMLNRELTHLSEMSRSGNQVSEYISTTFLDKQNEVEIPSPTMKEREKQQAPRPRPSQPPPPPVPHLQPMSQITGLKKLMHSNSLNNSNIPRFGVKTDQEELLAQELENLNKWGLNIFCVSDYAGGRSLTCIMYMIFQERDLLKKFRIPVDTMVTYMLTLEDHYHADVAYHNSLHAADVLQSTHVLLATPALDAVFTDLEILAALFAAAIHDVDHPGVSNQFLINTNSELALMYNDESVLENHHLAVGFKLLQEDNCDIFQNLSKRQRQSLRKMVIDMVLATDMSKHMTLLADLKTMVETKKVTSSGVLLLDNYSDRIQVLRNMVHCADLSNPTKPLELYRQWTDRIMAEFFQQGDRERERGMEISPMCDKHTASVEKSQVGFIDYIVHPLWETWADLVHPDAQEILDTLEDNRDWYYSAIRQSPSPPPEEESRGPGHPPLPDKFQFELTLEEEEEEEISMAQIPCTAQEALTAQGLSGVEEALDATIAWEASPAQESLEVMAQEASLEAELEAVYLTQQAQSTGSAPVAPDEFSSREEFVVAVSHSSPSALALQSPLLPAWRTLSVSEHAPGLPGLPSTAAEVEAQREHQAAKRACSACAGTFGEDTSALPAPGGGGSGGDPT

half-life [1]: 13 h | fraction unbound [3]: 0.056 | pIC50 (Cytochrome P450 2D6): < 5.00 | solubility [5]: 250 µM (≈ 161 µg/mL) | Vd [7]: 2.6 L/kg | Vz/F (Rattus norvegicus [8]): 76 L/kg | inhibition at 50 µM (CYP (isoform not stated)): 73% | clearance [9]: 69 mL/min/kg | pIC50 (Cytochrome P450 3A4): 6.30 | logD [11]: 3.1 | fraction unbound [12]: 0.1 | hepatocyte CLint [13]: 120 µL/min/1e6 cells | pIC50 (Cytochrome P450 2C9): 6.60 | pIC50 (Cytochrome P450 2C19): 5.20 | microsomal CLint [15]: > 150 µL/min/mg
SMILES: Cc1cc(C(=O)N[C@H]2CC[C@@H](NC(=O)c3cc(F)cnc3Oc3cccc(-c4ccc(O)cc4CN4CCOCC4)c3)CC2)nn1C
inhibition (Rattus norvegicus [2]): Active | pIC50 [4]: 4.50 | inhibition (Rattus norvegicus [6]): Active | inhibition (Rattus norvegicus [10]): Active | pIC50 (PBMC): 10.20 | inhibition (INH) (Rattus norvegicus [14]): 37%

half-life [1]: 7 h | fraction unbound [3]: 0.045 | pIC50 [16]: 10.70 | clearance [17]: 34 mL/min/kg | Vd [7]: 18 L/kg | Vz/F (Rattus norvegicus [8]): 27 L/kg | clearance [9]: 44 mL/min/kg | pIC50 (Blood): 9.50 | half-life [25]: 8 h | pIC50 [26]: > 8.00 | logD [11]: 1.9 | Vd [27]: 26 L/kg | log K [28]: 1.32 | fraction unbound [12]: 0.23 | hepatocyte CLint [13]: 10 µL/min/1e6 cells | Vd/F [29]: 44 L/kg | half-life [31]: 15 h | pIC50 [32]: 10.70 | pIC50 [34]: 10.60 | bioavailability [35]: 16% | microsomal CLint [15]: > 150 µL/min/mg | pIC50 [37]: > 8.00
SMILES: Cc1csc(C(=O)N[C@H]2CC[C@@H](NC(=O)c3cc(F)cnc3Oc3cccc(-c4ccc(CN5C[C@@H](C)N[C@@H](C)C5)cc4CN4CCOCC4)c3)CC2)n1
pIC50 [4]: 4.70 | Activity (Rattus norvegicus [18]): 22 nM | ED80 (Rattus norvegicus [19]): 0.2 µg/kg | Activity (Rattus norvegicus [20]): 7 nM | Activity (Rattus norvegicus [21]): 30 nM | Activity (Rattus norvegicus [22]): 57 nM | ED80 (Rattus norvegicus [23]): 20 µg/mL (≈ 26.5 µM) | Activity (Rattus norvegicus [24]): 90 nM | pIC50 (PBMC): 10.70 | Activity (Rattus norvegicus [30]): 2 nM | Activity (Rattus norvegicus [33]): 12 nM | ED80 (Rattus norvegicus [36]): 23 nM
